Converted amounts (≈) assume the structure as drawn.
Assays:
[1] = system: Salmonella typhimurium; assay: Mutagenicity in Salmonella typhimurium TA100 at 0.3125 mg/ml after 48 hrs by AMES MPF assay in absence of Sprague-Dawley rat liver microsomal S9 fraction relative to baseline; type: toxicity, organism-based; details: salmonella enterica subsp. enterica serovar typhimurium
Summary of the method: (§1)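 Ames MPF fluctuation test with TA98/TA100. Overnight cultures (37 °C, 14–16 h) mixed with exposure medium; ±Aroclor-1254-induced rat liver S9 (final 4.5% v/v). Compounds in DMSO, 0.156–5 mg/mL. 90 min exposure at 37 °C, then indicator medium; 48 wells per concentration, 48 h at 37 °C, in triplicate. Yellow wells counted; fold induction over baseline (mean + 1 SD of zero-dose control).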

[2] = system: Salmonella typhimurium; assay: Mutagenicity in Salmonella typhimurium TA100 at 0.156 mg/ml after 48 hrs by AMES MPF assay in absence of Sprague-Dawley rat liver microsomal S9 fraction relative to baseline; type: toxicity, organism-based; details: salmonella enterica subsp. enterica serovar typhimurium; summary of the method: as §1
[3] = system: Aspergillus flavus; assay: Antifungal activity against Aspergillus flavus NRRL 980 after 72 hrs by broth microdilution assay; type: functional; details: NRRL 980, 72 h
Summary of the method: (§2)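 Compounds dissolved in DMSO, diluted in sterile distilled water from 4 to 0.0039 mg/mL. Molds grown on PDA at 25 °C for 5 days, suspended in double-strength PDB at 10⁵ spores/mL. Incubated at 25 °C for 72 h; mycelial growth read under stereo microscope. MIC = lowest concentration inhibiting visible growth. Ketoconazole reference.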

[4] = system: Salmonella typhimurium; assay: Mutagenicity in Salmonella typhimurium TA98 at 5 mg/ml after 48 hrs by AMES MPF assay in absence of Sprague-Dawley rat liver microsomal S9 fraction relative to baseline; type: toxicity, organism-based; details: salmonella enterica subsp. enterica serovar typhimurium; summary of the method: as §1
[5] = system: Salmonella typhimurium; assay: Mutagenicity in Salmonella typhimurium TA100 at 1.25 mg/ml after 48 hrs by AMES MPF assay in absence of Sprague-Dawley rat liver microsomal S9 fraction relative to baseline; type: toxicity, organism-based; details: salmonella enterica subsp. enterica serovar typhimurium; summary of the method: as §1
[6] = system: Fusarium solani; assay: Antifungal activity against Fusarium solani NRRL 13414 after 72 hrs by broth microdilution assay; type: functional; details: NRRL 13414, 72 h; summary of the method: as §2
[7] = system: Salmonella typhimurium; assay: Mutagenicity in Salmonella typhimurium TA100 at 1.25 mg/ml after 48 hrs by AMES MPF assay in presence of Sprague-Dawley rat liver microsomal S9 fraction relative to baseline; type: toxicity, organism-based; details: salmonella enterica subsp. enterica serovar typhimurium; summary of the method: as §1
[8] = system: Salmonella typhimurium; assay: Mutagenicity in Salmonella typhimurium TA100 at 0.3125 mg/ml after 48 hrs by AMES MPF assay in presence of Sprague-Dawley rat liver microsomal S9 fraction relative to baseline; type: toxicity, organism-based; details: salmonella enterica subsp. enterica serovar typhimurium; summary of the method: as §1
[9] = system: [Candida] zeylanoides; assay: Antifungal activity against Candida zeylanoides NRLL Y 1774 after 48 hrs by broth microdilution assay; type: functional; details: Dujonia zeylanoides, NRLL Y 1774, 48 h
Summary of the method: (§3)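 Broth microdilution of DMSO stocks serially diluted in sterile water (4 to 0.0039 mg/mL). Yeasts grown on SDA at 37 °C for 24 h, suspended in double-strength PDB at 10⁵ spores/mL. Incubated at 37 °C for 48 h, then sprayed with 0.5% aqueous TTC. MIC = lowest concentration inhibiting visible growth. Ketoconazole reference.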

[10] = system: Pichia kudriavzevii; assay: Antifungal activity against Candida krusei NRLL Y 7179 after 48 hrs by broth microdilution assay; type: functional; details: NRLL Y 7179, 48 h; summary of the method: as §3
[11] = system: Salmonella typhimurium; assay: Mutagenicity in Salmonella typhimurium TA100 at 2.5 mg/ml after 48 hrs by AMES MPF assay in absence of Sprague-Dawley rat liver microsomal S9 fraction relative to baseline; type: toxicity, organism-based; details: salmonella enterica subsp. enterica serovar typhimurium; summary of the method: as §1
[12] = system: Candida albicans; assay: Antifungal activity against Candida albicans ATCC 90028 after 48 hrs by broth microdilution assay; type: functional; details: ATCC 90028, 48 h; summary of the method: as §3
[13] = system: Salmonella typhimurium; assay: Mutagenicity in Salmonella typhimurium TA100 at 5 mg/ml after 48 hrs by AMES MPF assay in presence of Sprague-Dawley rat liver microsomal S9 fraction relative to baseline; type: toxicity, organism-based; details: salmonella enterica subsp. enterica serovar typhimurium; summary of the method: as §1
[14] = system: Salmonella typhimurium; assay: Mutagenicity in Salmonella typhimurium TA98 at 2.5 mg/ml after 48 hrs by AMES MPF assay in presence of Sprague-Dawley rat liver microsomal S9 fraction relative to baseline; type: toxicity, organism-based; details: salmonella enterica subsp. enterica serovar typhimurium; summary of the method: as §1
[15] = system: Salmonella typhimurium; assay: Mutagenicity in Salmonella typhimurium TA98 at 2.5 mg/ml after 48 hrs by AMES MPF assay in absence of Sprague-Dawley rat liver microsomal S9 fraction relative to baseline; type: toxicity, organism-based; details: salmonella enterica subsp. enterica serovar typhimurium; summary of the method: as §1
[16] = system: Salmonella typhimurium; assay: Mutagenicity in Salmonella typhimurium TA98 at 0.156 mg/ml after 48 hrs by AMES MPF assay in absence of Sprague-Dawley rat liver microsomal S9 fraction relative to baseline; type: toxicity, organism-based; details: salmonella enterica subsp. enterica serovar typhimurium; summary of the method: as §1
[17] = system: Aspergillus niger; assay: Antifungal activity against Aspergillus niger ATCC 1094 after 72 hrs by broth microdilution assay; type: functional; details: ATCC 1094, 72 h; summary of the method: as §2
[18] = system: Salmonella typhimurium; assay: Mutagenicity in Salmonella typhimurium TA98 at 1.25 mg/ml after 48 hrs by AMES MPF assay in absence of Sprague-Dawley rat liver microsomal S9 fraction relative to baseline; type: toxicity, organism-based; details: salmonella enterica subsp. enterica serovar typhimurium; summary of the method: as §1
[19] = Cytotoxicity against mouse NIH/3T3 cells after 24 hrs by XTT assay; type: cell-based; details: NIH3T3, 24 h
Summary of the method: (§4)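 A549 cells in RPMI and NIH/3T3 cells in DMEM, each with fetal calf serum, antibiotics and 7.5% NaHCO₃, at 37 °C, 5% CO₂. Seeded at 20,000 cells/well, 24 h, then compounds added in medium at 500–3.9 doses (final DMSO <0.1%) for 24 h. XTT read after 3 h at 480 nm (ref 680 nm). IC₅₀ by non-linear regression; triplicates; cisplatin control.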

[20] = system: Salmonella typhimurium; assay: Mutagenicity in Salmonella typhimurium TA100 at 5 mg/ml after 48 hrs by AMES MPF assay in absence of Sprague-Dawley rat liver microsomal S9 fraction relative to baseline; type: toxicity, organism-based; details: salmonella enterica subsp. enterica serovar typhimurium; summary of the method: as §1
[21] = system: Salmonella typhimurium; assay: Mutagenicity in Salmonella typhimurium TA98 at 1.25 mg/ml after 48 hrs by AMES MPF assay in presence of Sprague-Dawley rat liver microsomal S9 fraction relative to baseline; type: toxicity, organism-based; details: salmonella enterica subsp. enterica serovar typhimurium; summary of the method: as §1
[22] = system: Salmonella typhimurium; assay: Mutagenicity in Salmonella typhimurium TA98 at 0.625 mg/ml after 48 hrs by AMES MPF assay in presence of Sprague-Dawley rat liver microsomal S9 fraction relative to baseline; type: toxicity, organism-based; details: salmonella enterica subsp. enterica serovar typhimurium; summary of the method: as §1
[23] = system: Salmonella typhimurium; assay: Mutagenicity in Salmonella typhimurium TA98 at 0.3125 mg/ml after 48 hrs by AMES MPF assay in absence of Sprague-Dawley rat liver microsomal S9 fraction relative to baseline; type: toxicity, organism-based; details: salmonella enterica subsp. enterica serovar typhimurium; summary of the method: as §1
[24] = system: Aspergillus parasiticus; assay: Antifungal activity against Aspergillus parasiticus NRRL 465 after 72 hrs by broth microdilution assay; type: functional; details: NRRL 465, 72 h; summary of the method: as §2
[25] = system: Salmonella typhimurium; assay: Mutagenicity in Salmonella typhimurium TA100 at 0.625 mg/ml after 48 hrs by AMES MPF assay in presence of Sprague-Dawley rat liver microsomal S9 fraction relative to baseline; type: toxicity, organism-based; details: salmonella enterica subsp. enterica serovar typhimurium; summary of the method: as §1
[26] = system: Salmonella typhimurium; assay: Mutagenicity in Salmonella typhimurium TA100 at 2.5 mg/ml after 48 hrs by AMES MPF assay in presence of Sprague-Dawley rat liver microsomal S9 fraction relative to baseline; type: toxicity, organism-based; details: salmonella enterica subsp. enterica serovar typhimurium; summary of the method: as §1
[27] = system: Candida parapsilosis; assay: Antifungal activity against Candida parapsilosis NRLL Y 12696 after 48 hrs by broth microdilution assay; type: functional; details: Lodderomyces parapsilosis, NRLL Y 12696, 48 h; summary of the method: as §3
[28] = system: Salmonella typhimurium; assay: Mutagenicity in Salmonella typhimurium TA98 at 5 mg/ml after 48 hrs by AMES MPF assay in presence of Sprague-Dawley rat liver microsomal S9 fraction relative to baseline; type: toxicity, organism-based; details: salmonella enterica subsp. enterica serovar typhimurium; summary of the method: as §1
[29] = system: A549; assay: Antiproliferative activity against human A549 cells after 24 hrs by XTT assay; type: functional, cell-based; details: A549, 24 h; summary of the method: as §4
[30] = system: Salmonella typhimurium; assay: Mutagenicity in Salmonella typhimurium TA98 at 0.3125 mg/ml after 48 hrs by AMES MPF assay in presence of Sprague-Dawley rat liver microsomal S9 fraction relative to baseline; type: toxicity, organism-based; details: salmonella enterica subsp. enterica serovar typhimurium; summary of the method: as §1
[31] = system: Salmonella typhimurium; assay: Mutagenicity in Salmonella typhimurium TA100 at 0.625 mg/ml after 48 hrs by AMES MPF assay in absence of Sprague-Dawley rat liver microsomal S9 fraction relative to baseline; type: toxicity, organism-based; details: salmonella enterica subsp. enterica serovar typhimurium; summary of the method: as §1
[32] = system: Candida tropicalis; assay: Antifungal activity against Candida tropicalis NRLL Y 12968 after 48 hrs by broth microdilution assay; type: functional; details: NRLL Y 12968, 48 h; summary of the method: as §3
[33] = system: Nakaseomyces glabratus; assay: Antifungal activity against Candida glabrata clinical isolate after 48 hrs by broth microdilution assay; type: functional; summary of the method: as §3
[34] = system: Salmonella typhimurium; assay: Mutagenicity in Salmonella typhimurium TA98 at 0.625 mg/ml after 48 hrs by AMES MPF assay in absence of Sprague-Dawley rat liver microsomal S9 fraction relative to baseline; type: toxicity, organism-based; details: salmonella enterica subsp. enterica serovar typhimurium; summary of the method: as §1
[35] = system: Salmonella typhimurium; assay: Mutagenicity in Salmonella typhimurium TA98 at 0.156 mg/ml after 48 hrs by AMES MPF assay in presence of Sprague-Dawley rat liver microsomal S9 fraction relative to baseline; type: toxicity, organism-based; details: salmonella enterica subsp. enterica serovar typhimurium; summary of the method: as §1
[36] = system: Salmonella typhimurium; assay: Mutagenicity in Salmonella typhimurium TA100 at 0.156 mg/ml after 48 hrs by AMES MPF assay in presence of Sprague-Dawley rat liver microsomal S9 fraction relative to baseline; type: toxicity, organism-based; details: salmonella enterica subsp. enterica serovar typhimurium; summary of the method: as §1

- MIC [3]: 125 µg/mL (≈ 246 µM)
- MIC [6]: 250 µg/mL (≈ 492 µM)
- MIC [9]: 500 µg/mL (≈ 984 µM)
- MIC [10]: 1000 µg/mL (≈ 1970 µM)
- MIC [12]: 500 µg/mL (≈ 984 µM)
- MIC [17]: 250 µg/mL (≈ 492 µM)
- MIC [24]: 250 µg/mL (≈ 492 µM)
- MIC [27]: 500 µg/mL (≈ 984 µM)
- IC50 [29]: > 500 µg/mL
- MIC [32]: 500 µg/mL (≈ 984 µM)
- MIC [33]: 125 µg/mL (≈ 246 µM)
Structure (SMILES): Fc1ccc(C2CC(c3ccc(Cl)s3)=NN2c2nc(-c3ccc(C(F)(F)F)cc3)cs2)cc1 (stereo unspecified)
- fold change (FC) [1]: 1
- fold change (FC) [2]: 0.67
- fold change (FC) [4]: 0.67
- fold change (FC) [5]: 3
- fold change (FC) [7]: 2.77
- fold change (FC) [8]: 2.31
- fold change (FC) [11]: 1.33
- fold change (FC) [13]: 2.31
- fold change (FC) [14]: 0.33
- fold change (FC) [15]: 0
- fold change (FC) [16]: 0
- fold change (FC) [18]: 0.67
- IC50 [19]: > 500 µg/mL
- fold change (FC) [20]: 2.67
- fold change (FC) [21]: 0.22
- fold change (FC) [22]: 1.09
- fold change (FC) [23]: 0.33
- fold change (FC) [25]: 2.54
- fold change (FC) [26]: 2.31
- fold change (FC) [28]: 0.98
- fold change (FC) [30]: 0.55
- fold change (FC) [31]: 1.33
- fold change (FC) [34]: 0.67
- fold change (FC) [35]: 0.87
- fold change (FC) [36]: 2.08
